Test results published in ChEMBL document CHEMBL1134633, “Synthesis and antiviral activity of novel 5-(1-cyanamido-2-haloethyl) and 5-(1-hydroxy(or methoxy)-2-azidoethyl) analogues of uracil nucleosides” (J Med Chem, 2001).

Tests used:
[1] = test system: Human betaherpesvirus 5 (HCMV); experiment: Inhibition of viral cytopathic effect in infected human foreskin fibroblast cell in monolayers of HCMV AD-169 by 50%
Human alphaherpesvirus 1 [2] = experiment: Inhibition of plaque formation in monolayers of HSV-1 KOSSB(TK-) Vero cells by 50%; format: functional, organism-based; details: Human alphaherpesvirus 1, Vero
Summary of the method: (§1)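 Vero cells in DMEM with 5% FBS, seeded 1 day ahead, infected with ~100 PFU/well (KOS, TK+; KOSSB, TK−) for 1 h at 37 °C. Inoculum replaced with drug dilutions in duplicate: first 25, 10, 5, 1 µg/mL (KOS) or 50, 25, 10, 1 µg/mL (KOSSB), then 1:2 series. After 48 h at 37 °C, methanol fixation and Giemsa staining. EC50 from plaque counts versus no-drug controls.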

Human alphaherpesvirus 3 = experiment: Inhibition of viral cytopathic effect in infected human foreskin fibroblast cell in monolayers of VZV Ellen […] by 50%; format: functional, organism-based
Human alphaherpesvirus 2 = experiment: Inhibition of viral cytopathic effect in infected human foreskin fibroblast cell monolayers of HSV-2 MS […] by 50%; format: functional, organism-based
Human alphaherpesvirus 1 [3] = experiment: Inhibition of plaque formation in monolayers of HSV-1 E-377 Vero cells by 50%; format: functional, organism-based; details: Human alphaherpesvirus 1, Vero
Human alphaherpesvirus 1 [4] = experiment: Inhibition of plaque formation in monolayers of HSV-1 KOS Vero cells by 50%; format: functional, organism-based; details: Human alphaherpesvirus 1, Vero
Summary of the method: as §1

Human alphaherpesvirus 1 [5] = experiment: Inhibition of plaque formation in monolayers of HSV-1 E-377 (TK+) Vero cells by 50%; format: functional, organism-based; details: Human alphaherpesvirus 1, Vero
Human alphaherpesvirus 1 [6] = experiment: Inhibition of plaque formation in monolayers of HSV-1 KOS (TK+) Vero cells by 50%; format: functional, organism-based; details: Human alphaherpesvirus 1, Vero
Summary of the method: as §1

Human alphaherpesvirus 1 [7] = experiment: Inhibition of plaque formation in monolayers of HSV-1 KOS (TK+)Vero cells by 50%; format: functional, organism-based; details: Human alphaherpesvirus 1, Vero
Summary of the method: as §1

Human alphaherpesvirus 1 [8] = experiment: Inhibition of plaque formation in monolayers of HSV-1 E-377(TK+) Vero cells by 50%; format: functional, organism-based; details: Human alphaherpesvirus 1, Vero
[9] = test system: Human betaherpesvirus 5 (HCMV); experiment: Inhibition of viral cytopathic effect in infected human foreskin fibroblast cell in monolayers of HCMV AD-169 by 50%; remark: listed apart in the source

Row | SMILES | EC50 [1] [µM] | EC50 (Human alphaherpesvirus 1 [2]) [µM] | EC50 (Human alphaherpesvirus 3) [µM] | EC50 (Human alphaherpesvirus 2) [µM] | EC50 (Human alphaherpesvirus 1 [3]) [µM] | EC50 (Human alphaherpesvirus 1 [4]) [µM] | EC50 (Human alphaherpesvirus 1 [5]) [µM] | EC50 (Human alphaherpesvirus 1 [6]) [µM] | EC50 (Human alphaherpesvirus 1 [7]) [µM] | EC50 (Human alphaherpesvirus 1 [8]) [µM] | EC50 [9] [µM]
1 | N#CNC(CCl)c1cn([C@H]2C[C@H](O)[C@@H](CO)O2)c(=O)[nH]c1=O (stereo partly drawn) | 274 | > 150 | 31.5 | 105 | 210 | 37.5 |  |  |  |  | 
2 | [N-]=[N+]=NCC(O)c1cn([C@H]2C[C@H](O)[C@@H](CO)O2)c(=O)[nH]c1=O (stereo partly drawn) | > 322 | > 161 | > 322 | > 322 | > 322 | > 80 |  |  |  |  | 
3 | COC(CN=[N+]=[N-])c1cn([C@H]2C[C@H](O)[C@@H](CO)O2)c(=O)[nH]c1=O (stereo partly drawn) | > 300 | > 150 | > 300 | > 300 | > 300 | > 75 |  |  |  |  | 
4 | N#CNC(CI)c1cn([C@H]2C[C@H](O)[C@@H](CO)O2)c(=O)[nH]c1=O (stereo partly drawn) | > 236 | 15.3 | 14.6 | 77.8 |  |  | 9.4 | 1.6 |  |  | 
5 | N#CNC(CBr)c1cn([C@H]2C[C@H](O)[C@@H](CO)O2)c(=O)[nH]c1=O (stereo partly drawn) | > 266 | > 133 | 20.7 | 87.7 |  |  |  |  | 6.6 | 42.5 | 
6 | N#CNC(CBr)c1cn(C2O[C@H](CO)[C@@H](O)[C@@H]2O)c(=O)[nH]c1=O (stereo partly drawn) | > 256 | > 125 | 32 | > 256 | > 256 | 62.5 |  |  |  |  | 
7 | N#CNC(CI)c1cn(C2O[C@H](CO)[C@@H](O)[C@@H]2O)c(=O)[nH]c1=O (stereo partly drawn) | > 228 | > 114 | 11.4 | > 228 | > 228 | 22.8 |  |  |  |  | 
8 | Nc1nc2c(ncn2COCCO)c(=O)[nH]1 [ACYCLOVIR] |  | 178 |  | 6.2 | 4.4 | 2.2 |  |  |  |  | 
9 | O=c1[nH]c(=O)n([C@H]2C[C@H](O)[C@@H](CO)O2)cc1/C=C/Br [BRIVUDINE] | > 150 | > 150 | 0.003 |  | 2.7 | 1.5 |  |  |  |  | 
10 | CCc1cn([C@H]2C[C@H](O)[C@@H](CO)O2)c(=O)[nH]c1=O [EDOXUDINE] |  | > 780 | 32.7 | 58.5 | 42.9 | 19.5 |  |  |  |  | > 390
11 | Nc1nc2c(ncn2COC(CO)CO)c(=O)[nH]1 [GANCICLOVIR] | 0.23 |  |  |  |  |  |  |  |  |  | 
